# Measured values as given in ChEMBL document CHEMBL5329185, “Structure-activity relationship studies on vitamin D-based selective SREBP/SCAP inhibitor KK-052” (RSC Med Chem, 2023).
# pIC50: −log10 of the molar value. Activity calls are given as the source filed them. No cut-off for these calls is given here.
# Key:
# [1] = Inhibition of SREBP/SCAP (unknown origin) transfected with CHO-K1 cells cotransfected with pSRE-Luc/pAC-beta-gal measured after 24 hrs by Steady-Glo luciferase assay; format: cell-based; conditions: CHO-K1, 24 h
# Procedure, shortened: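 IC50 taken from a dose-response in CHO-K1 cells transfected with an SRE-driven luciferase reporter. Cells were treated with various compound concentrations in lipid-free medium. Luciferase read-out, mean ± SD.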
# [2] = tested on: CHO-K1; test: Downregulation of SCAP protein level in wild type CHO-K1 cells at 15 uM measured after 24 hrs by Western blot analysis; format: functional, cell-based; conditions: Cricetulus griseus
# Procedure, shortened: (§1)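 Wild-type CHO-K1 cells or CHO-K1 cells overexpressing FLAG-SCAP(1–767) held in lipid-free medium with 15 μM compound for 24 h. Lysis in RIPA with protease inhibitors, 20 000g spin, BCA protein assay, SDS-PAGE and immunoblot. Endogenous SCAP probed with anti-hamster SCAP, the overexpressed form with anti-FLAG M2, actin as loading control. HRP chemiluminescence detection.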
# [3] = tested on: CHO-K1; test: Inhibition of SREBP/SCAP (unknown origin) transfected with CHO-K1 cells cotransfected with pSRE-Luc/pAC-beta-gal at 5 uM measured after 24 hrs by Steady-Glo luciferase assay; format: cell-based; conditions: Homo sapiens
# Procedure, shortened: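 CHO-K1 cells transfected with an SRE-controlled luciferase reporter, exposed to compounds at 5 μM in lipid-free medium. 25(OH)D3 tested alongside as control. Luciferase signal reported as mean ± SD.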
# [4] = tested on: CHO-K1; test: Downregulation of SCAP protein level in CHO-K1 cells harbouring FLAG-SCAP (1 to 767 residues) at 15 uM measured after 24 hrs by Western blot analysis; format: functional, cell-based; conditions: Cricetulus griseus; procedure, shortened: as §1
# [5] = biological target: T1, Vitamin D3 receptor (Homo sapiens) (UniProt P11473); test: Activation of VDR (unknown origin) transfected in CHO-K1 cells assessed as luciferase activity at 5 uM measured after 24 hrs by Steady-Glo luciferase assay; format: cell-based; conditions: filed as activator
# T1 sequence (whole entry): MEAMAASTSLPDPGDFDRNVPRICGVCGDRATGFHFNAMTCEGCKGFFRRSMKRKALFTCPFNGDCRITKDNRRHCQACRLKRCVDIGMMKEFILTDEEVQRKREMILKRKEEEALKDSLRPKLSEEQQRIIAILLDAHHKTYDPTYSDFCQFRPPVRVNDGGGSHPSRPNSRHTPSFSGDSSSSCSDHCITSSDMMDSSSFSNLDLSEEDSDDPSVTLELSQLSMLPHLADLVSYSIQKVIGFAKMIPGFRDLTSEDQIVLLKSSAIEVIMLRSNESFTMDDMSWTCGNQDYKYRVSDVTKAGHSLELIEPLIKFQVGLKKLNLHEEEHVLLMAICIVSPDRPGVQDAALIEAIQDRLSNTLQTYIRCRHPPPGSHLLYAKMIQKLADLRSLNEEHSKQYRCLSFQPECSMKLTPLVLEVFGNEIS
# Procedure, shortened: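 CHO-K1 cells transfected with a VDRE-driven luciferase reporter, then treated with compounds at 5 μM in lipid-free medium. 25(OH)D3 run in parallel as control, DMSO as negative control. Luciferase read-out, mean ± SD.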
SMILES,pIC50 [1],Activity [5],Activity [2],inhibition [3],Activity [4]
C=C1CC[C@H](O)C/C1=C/C=C1\CCC[C@]2(C)[C@@H]([C@H](C)CCCC(C)(C)O)CC[C@@H]12,,,Active,,Active
Cc1ccc(-c2nnn(C/C=C3\CCC[C@]4(C)[C@@H]([C@H](C)CCC(F)(F)C(C)(C)O)CC[C@@H]34)n2)cc1,,Active,,,
C[C@H](CCC(F)(F)C(C)(C)O)[C@H]1CC[C@H]2/C(=C/Cn3nnc(-c4ccccc4Cl)n3)CCC[C@]12C,5.70,,Active,Active,Active
C[C@H](CCC(F)(F)C(C)(C)O)[C@H]1CC[C@H]2/C(=C/Cn3nnc(-c4ccc(Cl)cc4)n3)CCC[C@]12C,,Active,,,

# More lines, main results first:
pIC50 [1],Activity [5],SMILES,Activity [2],inhibition [3],Activity [4]
5.85,,Cc1cccc(-c2nnnn2C/C=C2\CCC[C@]3(C)[C@@H]([C@H](C)CCC(F)(F)C(C)(C)O)CC[C@@H]23)c1,Active,Active,Active
,Active,C[C@H](CCC(F)(F)C(C)(C)O)[C@H]1CC[C@H]2/C(=C/Cn3nnnc3-c3ccc(C(F)(F)F)cc3)CCC[C@]12C,,,
5.46,,C[C@H](CCC(F)(F)C(C)(C)O)[C@H]1CC[C@H]2/C(=C/Cn3nnnc3-c3ccccc3)CCC[C@]12C,Active,,Active
,Active,Cc1ccc(-c2nnnn2C/C=C2\CCC[C@]3(C)[C@@H]([C@H](C)CCC(F)(F)C(C)(C)O)CC[C@@H]23)cc1,,,
,Active,C[C@H](CCC(F)(F)C(C)(C)O)[C@H]1CC[C@H]2/C(=C/Cn3nnc(-c4ccc(C(F)(F)F)cc4)n3)CCC[C@]12C,,,
,Active,C[C@H](CCC(F)(F)C(C)(C)O)[C@H]1CC[C@H]2/C(=C/Cn3nnnc3-c3ccc(Cl)cc3)CCC[C@]12C,,,
